Test results published in ChEMBL document CHEMBL1121917, “Structure--activity relationships in a broad-spectrum anthelmintic series. Acid chloride phenylhydrazones. 1. Aryl substitutions and chloride variations” (1981).

Experiments:
[1] = organism: Mus musculus; test: Percent clearance of Syphacaia obvelata from mouse after oral treatment of 3.75 mg/mouse/day; format: functional
Summary of the method: (§1)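 Mice naturally carrying Syphacia obvelata were experimentally infected with Nematospiroides dubius and Hymenolepis nana, then grouped after a 2-week prepatency. Finely ground compound was suspended in aqueous 0.10% carboxymethylcellulose, 0.04% polysorbate 80 and 0.0042% polyparaben, and 0.1 mL was given orally by cannula once daily for 4 days to five mice. Necropsy followed 2 days later, scoring presence or absence of each parasite. Control clearance was subtracted from the treated clearance.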

[2] = organism: Mus musculus; test: Percent clearance of Nematospiroides dubius from mouse after oral treatment of 3.75 mg/mouse/day; format: functional; summary of the method: as §1
[3] = organism: Mus musculus; test: Percent clearance of Nematospiroides dubius from mouse after oral treatment of 0.32 mg/mouse/day; format: functional; summary of the method: as §1
[4] = organism: Mus musculus; test: Percent clearance of Syphacaia obvelata from mouse after oral treatment of 0.32 mg/mouse/day; format: functional; summary of the method: as §1
[5] = organism: Mus musculus; test: Percent clearance of Syphacaia obvelata from mouse after oral treatment of 0.47 mg/mouse/day; format: functional; summary of the method: as §1
[6] = organism: Mus musculus; test: Percent clearance of Nematospiroides dubius from mouse after oral treatment of 0.47 mg/mouse/day; format: functional; summary of the method: as §1
[7] = organism: Mus musculus; test: Percent clearance of Nematospiroides dubius from mouse after oral treatment of 7.5 mg/mouse/day; format: functional; summary of the method: as §1
[8] = tested on: Ovis aries; test: Percent reduction in Haemonchus eggs per gram, after treatment of 100 mg/kg dose of compound perorally in sheep; Toxic; format: functional, organism-based; design: dose 100 mg/kg; conditions: Egg
Summary of the method: (§2)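 Naturally parasitized lambs received compound orally, either as the aqueous suspension by stomach tube or as finely ground powder in gelatin capsules by balling gun. Activity was judged by the clinical test method, as a significant decrease in posttreatment helminth egg counts.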

[9] = organism: Canis familiaris; test: percent reduction in Ancylostoma eggs per gram, after oral treatment of 100 mg/dog dose of compound in a single treatment; format: functional, Canis lupus familiaris, Egg
Summary of the method: (§3)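 Dogs naturally infected with Toxascaris leonina were experimentally infected with mixed Ancylostoma caninum and Uncinaria stenocephala larvae. Finely ground compound was given orally in gelatin capsules. Three egg count determinations were made before and three after treatment in each experiment.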

[10] = organism: Canis familiaris; test: Percent reduction in Uncinaria eggs per gram, after oral treatment of 100 mg/dog dose of compound in a single treatment; format: functional, Canis lupus familiaris, Egg; summary of the method: as §3
[11] = organism: Canis familiaris; test: Percent reduction in Toxascaris eggs per gram, after oral treatment of 100 mg/dog dose of compound in a single treatment; format: functional, Canis lupus familiaris, Egg; summary of the method: as §3
[12] = organism: Mus musculus; test: Percent clearance of Syphacaia obvelata from mouse after oral treatment of 7.5 mg/mouse/day; format: functional; summary of the method: as §1
[13] = organism: Mus musculus; test: Percent clearance of Hymenolepis nana from mouse after oral treatment of 7.5 mg/mouse/day; format: functional; summary of the method: as §1
[14] = tested on: Ovis aries; test: Percent reduction in Trichostrongylus eggs per gram, after oral treatment of 100 mg/kg dose of compound perorally in sheep; format: functional, Egg
Summary of the method: (§4)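 Naturally parasitized lambs, dosed orally either with a suspension by stomach tube or with finely ground compound in gelatin capsules by balling gun. Activity was scored by the clinical test method, meaning a significant fall in helminth egg counts after treatment.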

[15] = tested on: Ovis aries; test: Percent reduction in Ostertagia eggs per gram, after oral treatment of 100 mg/kg dose of compound perorally in sheep; format: functional, Egg
Summary of the method: (§5)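 Naturally parasitized lambs were dosed orally at the stated mg/kg. Dosing was either as a suspension of finely ground compound by stomach tube, or as ground compound weighed into gelatin capsules and given by balling gun. Activity was scored by the clinical test method: the decrease in posttreatment helminth eggs per gram.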

[16] = tested on: Ovis aries; test: Percent reduction in Strongyloides eggs per gram, after oral treatment of 100 mg/kg dose of compound perorally in sheep; format: functional, Egg; summary of the method: as §4
[17] = tested on: Ovis aries; test: Percent reduction in Oesophagostomum eggs per gram, after oral treatment of 100 mg/kg dose of compound perorally in sheep; format: functional, Egg; summary of the method: as §5
[18] = tested on: Ovis aries; test: Percent reduction in Trichuris eggs per gram, after oral treatment of 100 mg/kg dose of compound perorally in sheep; format: functional, Egg
[19] = tested on: Ovis aries; test: Percent reduction in Nematodirus eggs per gram, after oral treatment of 100 mg/kg dose of compound perorally in sheep; format: functional, Egg; summary of the method: as §5
[20] = tested on: Ovis aries; test: Percent reduction in Haemonchus eggs per gram, after oral treatment of 100 mg/kg dose of compound perorally in sheep; format: functional, Egg; summary of the method: as §2

Cl/C(=N\Nc1cc(Cl)c(Cl)cc1Cl)c1ccccc1
Parasite_Clearance [1]: 33% | Parasite_Clearance [2]: 0%

Cl/C(=N\Nc1ccc(Br)cc1Br)c1ccccc1
Parasite_Clearance [3]: 0% | Parasite_Clearance [4]: 0%

CC(C)c1ccc(/C(Cl)=N/Nc2ccccc2)cc1
Parasite_Clearance [5]: 0% | Parasite_Clearance [6]: 0%

Cl/C(=N\Nc1ccccc1)c1ccc(Cl)c(Cl)c1
Parasite_Clearance [7]: 100%

Cl/C(=N\Nc1ccc(Cl)c(Cl)c1)c1ccccc1
Reduction [8]: Toxic | Reduction [9]: 0% | Reduction [10]: 0% | Reduction [11]: 0%

Cc1cc(Cl)ccc1N/N=C(\Cl)c1ccccc1
Parasite_Clearance [12]: 0% | Parasite_Clearance [7]: 0%

Cl/C(=N\Nc1c(Cl)cc(Cl)cc1Cl)c1ccc(Cl)c(Cl)c1
Parasite_Clearance [13]: 0% | Parasite_Clearance [7]: 0%

Cl/C(=N\Nc1c(Cl)cc(Cl)cc1Cl)c1ccc(Br)cc1
Parasite_Clearance [1]: 40% | Parasite_Clearance [2]: 0%

Cl/C(=N\Nc1ccc(Cl)cc1)c1ccccc1
Parasite_Clearance [5]: 80% | Parasite_Clearance [6]: 100%

Cl/C(=N\Nc1ccccc1)c1ccc(Cl)cc1
Reduction [14]: 99% | Reduction [15]: 100% | Reduction [16]: 100% | Reduction [17]: 100% | Reduction [18]: 0% | Reduction [19]: 100% | Reduction [20]: 100%
